# SKKanGAS inh = blocks kanamycin growth of S. pyogenes SKKanGAS strain; actives 1.3% (n = 300,000); inhibition, % at 7.5 µM; BacTiter-Glo, 6 h;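 active means mean replicate score, as percent of positive control median, at least 50; inconclusive means mean below 50 but one replicate at or above 50; inactive means mean and every replicate below 50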;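 further: strain carries kanamycin resistance gene driven by streptokinase promoter and grows in 40 µg/ml kanamycin; loss of luminescence reflects streptokinase promoter inhibition or plain growth inhibition; 0% = median of DMSO wells and 100% = positive control at its reference dose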
# aSyn UTR inh = 5' untranslated region of α-synuclein, MLPCN primary screen | alpha-synuclein 5'UTR reporter, inhibitor activity | inhibition, % (tested at 7.5 µM) | AID 1813 | actives 0.82% (n = 300,000); in the data active means inhibition above about 60%; inconclusive means no clear call, values can overlap the other calls;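 further: H4 neuroglioblastoma cells stably carrying SNCA 5'UTR luciferase fusion; 0% = DMSO wells and 100% = positive control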
# CSC inhib = blocks cancer stem cells | cancer stem cell-like cells viability, luminescence | inhibition, % at 7.5 µM | actives 1.1% (n = 300,000) | AID 2717; in the data active means inhibition above about 75%; inconclusive means no clear call, values can overlap the other calls; tested in HMLE shEcad cells
# Mdm2 MdmX PPI = human Mdm2/MdmX binding inhibition; O15151+Q00987; SaOS-2 split-luciferase Mdm2/MdmX complementation, luminescence; inhibition, % at 8 µM; actives 3% (n = 330,000); AID 485346;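 active means inhibition of at least 50% at 8 µM in the primary screen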
# Target sequence (O15151 whole entry, looked up): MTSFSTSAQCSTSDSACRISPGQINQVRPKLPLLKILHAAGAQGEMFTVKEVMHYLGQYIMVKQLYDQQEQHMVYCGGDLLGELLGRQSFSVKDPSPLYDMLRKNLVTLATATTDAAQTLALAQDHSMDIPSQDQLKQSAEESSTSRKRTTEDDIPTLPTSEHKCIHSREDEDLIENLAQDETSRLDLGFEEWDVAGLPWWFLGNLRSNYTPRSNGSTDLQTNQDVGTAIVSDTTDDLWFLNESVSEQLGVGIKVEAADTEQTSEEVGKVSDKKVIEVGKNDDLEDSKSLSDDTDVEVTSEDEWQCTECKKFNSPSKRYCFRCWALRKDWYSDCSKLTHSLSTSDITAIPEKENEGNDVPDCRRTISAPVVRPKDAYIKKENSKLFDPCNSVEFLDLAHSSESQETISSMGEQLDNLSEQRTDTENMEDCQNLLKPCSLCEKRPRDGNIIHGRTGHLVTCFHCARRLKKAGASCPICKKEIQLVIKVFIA
# Target sequence (Q00987 whole entry, looked up): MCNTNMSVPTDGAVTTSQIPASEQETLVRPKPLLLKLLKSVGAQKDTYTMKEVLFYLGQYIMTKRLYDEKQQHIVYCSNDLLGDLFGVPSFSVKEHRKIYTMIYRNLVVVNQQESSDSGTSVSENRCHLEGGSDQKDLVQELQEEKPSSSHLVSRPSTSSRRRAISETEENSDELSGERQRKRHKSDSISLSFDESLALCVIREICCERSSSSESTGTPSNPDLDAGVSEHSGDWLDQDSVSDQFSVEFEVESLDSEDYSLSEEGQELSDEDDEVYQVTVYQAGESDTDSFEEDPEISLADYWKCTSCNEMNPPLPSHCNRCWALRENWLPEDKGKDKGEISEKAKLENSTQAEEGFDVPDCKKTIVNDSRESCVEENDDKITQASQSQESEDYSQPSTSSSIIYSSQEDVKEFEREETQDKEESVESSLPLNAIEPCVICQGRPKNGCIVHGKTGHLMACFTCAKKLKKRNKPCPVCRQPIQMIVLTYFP
# T cruzi repl = T. cruzi replication inhibition. inhibition, % (no concentration beside the values). actives 1.4% (n = 300,000). T. cruzi beta-gal in NIH3T3, luminescence, 90 h;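 active means mean inhibition across valid replicates above about 55%, limit read from the data; inconclusive means mean below that limit but half or more replicates reach it; inactive means mean below it, under half of replicates reach it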;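 further: signal also drops with host cell toxicity which is not excluded here; 0% = plate median of DMSO wells and 100% = zero luminescence signal; higher percent means less beta-gal luminescence so fewer parasites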
#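 Assay system: NIH/3T3 host cells with β-galactosidase reporter T. cruzi; input: 5,000 host fibroblasts per well; compound: single 50 nL compound addition per well in DMSO; timing: ≥90 h infection period, 3 h prior cell attachment; measured by: GalScreen β-gal luminescence, detergent lysis, 60 min; evaluation: percent inhibition of parasite-derived β-gal signal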
# Mdm2 MdmX conf = confirmation of human Mdm2/MdmX interaction inhibitors. Mdm2-MdmX binding, luminescent assay. inhibition, % at 8 µM. AID 489028. actives 55% (n = 10,000). shares compounds with Mdm2 MdmX PPI; in the data active means inhibition above about 40%
# FLuc counter = counter-screen for Mdm2/MdmX inhibitors: full-length luciferase. shares compounds with Mdm2 MdmX PPI. SaOS-2 full-length luciferase counterscreen, luminescence. inhibition, % at 8 µM. actives 77% (n = 6,200);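 active means mean inhibition at 8 µM reaching about 37%, which flags the compound as non-specific, limit read from the data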;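 further: p53-null SaOS-2 cells with luciferase driven by a doxycycline-inducible promoter; compound on cells about two nights before reading with doxycycline added after day one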
# Active calls of the source: *; i = inactive; ? = inconclusive; · = no result given. A selection: hits, their analogues and other compounds. The true share with any hit is near 5.4%.
SMILES,SKKanGAS inh,aSyn UTR inh,CSC inhib,Mdm2 MdmX PPI,T cruzi repl,Mdm2 MdmX conf,FLuc counter
O=C(O)C1CCCCC1C(=O)Nc1ccc(S(=O)(=O)N2CCCC2)cc1 (stereo unspecified),-3,9,·,-3,1,·,·
N#Cc1cn(N2CCCCC2)c(=O)[nH]c1=O,-1,-15,·,-30,-4,·,·
COc1ccc(-n2c(-c3ccccc3)c[n+]3c2CCC3)cc1,2,-10,-7,33,12,·,·
Cc1ccc2cc(CN(CC3CCCO3)C(=S)NCc3ccco3)c(=O)[nH]c2c1C (stereo unspecified),-4,47,1,83*,4,58*,37*
CN(CC(=O)Nc1cccc(S(=O)(=O)N2CCOCC2)c1)CC(=O)Nc1ccc(Cl)c(C(F)(F)F)c1,13,-8,3,37,-11,·,·
CCCCn1c(=O)[nH]c(=O)c2c1nc(Cn1ncc(Cl)c(Cl)c1=O)n2CCC,0,-106,-2,100*,23,93*,52*
CN(C)S(=O)(=O)c1ccc(C(=O)Nc2ccccc2C(=O)NCCCN2CCOCC2)cc1,·,·,-15,4,·,·,·
CCc1cccc2sc(N3CCN(C(=O)c4ccc([N+](=O)[O-])o4)CC3)nc12,59*,-49,5,94*,64*,75*,46*
COc1ccc(-c2csc(N(CCCN3CCOCC3)C(=O)CCl)n2)cc1,2,-12,-13,6,5,·,·
CCc1nc(N2CCN(C(=O)CCl)CC2)c2c3c(sc2n1)CC(C)CC3 (stereo unspecified),13,6,17,100*,53,11,·
COc1ccc(N(CC(=O)Nc2ccccc2OC)S(=O)(=O)c2ccc(NC(C)=O)cc2)cc1,2,-9,63,53*,-5,63*,55*
N/C(=N\OCc1ccc([N+](=O)[O-])cc1)c1ccccn1,-26,112*,-10,76*,-2,67*,44*
CCOC(=O)c1c(NC(=O)c2nn(CC)cc2Br)sc(C)c1C,-3,9,16,7,14,·,·
CC(C)Oc1ccc(C(=O)NCc2cccs2)cc1,9,-85,-7,-3,-17,·,·
COc1cc(OC)cc(C(=O)Nc2ccc3c(c2)CCCN3C(=O)c2cccs2)c1,-11,2,25,78*,21,60*,86*
Cc1ccc(-c2nnc3c(C(F)(F)F)nc4ccccc4n23)cc1,-3,71*,-6,54*,-1,15,·
CCC(=O)N/C(N)=N/c1nc(C)c2cc(C)c(C)cc2n1,5,42,44,74*,43,57*,69*
COc1ccc(N(CC(=O)Nc2ccc(C)cn2)S(=O)(=O)c2c(C)noc2C)cc1,-18,-12,-5,25,9,·,·
Cc1cc(C)c2cc(C)c(SCC(=O)NCc3ccco3)nc2c1,0,25,44,-6,14,·,·
c1ccc2c(NCCc3c[nH]c4ccccc34)c3ccccc3nc2c1,6,i,87*,100*,63*,60*,55*
Clc1ccc(-c2csc(N/N=C/c3ccco3)n2)cc1,-20,-156,19,-44,33,·,·
Cc1cc(Br)c2[nH]cc(CCNC(=O)c3ccco3)c2c1,0,-25,-9,12,8,·,·
COc1ccc(Oc2c(Cl)cnn(-c3ccc(Cl)c(Cl)c3)c2=O)cc1,-2,73*,?,85*,-13,-6,·
COCCn1c(C)cc(C2=NNC(=Nc3ccccc3)SC2)c1C,4,-79,-4,62*,7,73*,81*
CC(C)NC(=O)CC(=O)NN=C1CCCCC1,2,-14,-13,8,-10,·,·
SMILES,SKKanGAS inh,aSyn UTR inh,CSC inhib,Mdm2 MdmX PPI,T cruzi repl,Mdm2 MdmX conf,FLuc counter
COc1ccc(Cn2cc3c(-c4ccc(F)cc4)nnc-3c3cc(OC)c(OC)cc32)cc1,·,·,28,100*,·,96*,68*
O=C(NCCN1CCN(Cc2ccc([N+](=O)[O-])cc2)CC1)C(=O)Nc1ccccc1,-1,28,0,6,-15,·,·
Cc1cc(C2=NNC(=NC3CC3)SC2)c(C)n1-c1ccccc1F,6,99*,10,99*,32,99*,12
O=C1OC(c2ccc(F)cc2)=C/C1=C\c1ccc(O)cc1,13,-25,-16,5,-8,·,·
Cn1c(=O)n(CC(=O)Nc2ccc(F)cc2)c2ccccc21,-2,26,-10,1,-4,·,·
COc1ccc(CCNC(=O)C2CCCN(Cc3nc(-c4ccccc4C)oc3C)C2)cc1OC (stereo unspecified),-4,21,-6,11,46,·,·
O=[N+]([O-])c1ccc2oc(C(O)c3cccc(Cl)c3)cc2c1 (stereo unspecified),3,13,5,18,3,·,·
Fc1ccccc1N1CCN(CC2CCCCC2)CC1,3,-6,-4,8,12,·,·
CCCCC(CC)CO (stereo unspecified),·,·,·,8,·,·,·
N#CC1=C(N)C(C#N)(C#N)C(c2cccnc2)C2CCCC=C12 (stereo unspecified),-11,·,-6,26,·,·,·
CC(C)C(=O)NNC(=O)c1c(O)c2ccccc2[nH]c1=O,-5,4,·,-12,-16,·,·
Cc1cccc(CC2CC(=O)N(c3nc4ccccc4s3)C2=O)c1 (stereo unspecified),-2,1,-11,25,-13,·,·
CCN(CC)c1ccc(/C=N\NC(=O)c2cccc3cc[nH]c23)cc1,4,15,0,50*,-3,39,·
COCCn1c(C)cc(C(=O)COC(=O)/C=C/c2ccc(OC)cc2OC)c1C,·,·,6,15,·,·,·
CCCCNC(=O)c1ccc(Cn2c(=S)[nH]c3c([nH]c4ccc(OC)cc43)c2=O)cc1,13,105*,140*,89*,-3,16,·
COc1ccccc1-c1nnc(NC(=O)c2ccc3c(c2)OCO3)s1,-7,45,1,90*,-10,66*,85*
Cc1cc(OCC(=O)OCC(=O)Nc2ccc(Cl)cn2)ccc1Cl,·,·,·,-8,·,·,·
Cn1c(CC(=O)Nc2ccccc2)c(Sc2ccccc2)c2ccccc21,-15,-15,-6,15,29,·,·
